# Activity calls are given as the source filed them. The rule behind the calls is not given here. *1 amine or outer side, *2 acyl side, *3 side chain or, on linkers, in order; H or OH if unused. Where a SMILES comes first, the peptide text is derived from it. Bridges are numbered along the chain shown (N, C = ends). [ ]: non-standard residue; d: D form. The star is where a group is joined. pTerphenylCO(4''-OnC5H11) = CCCCCOc1ccc(-c2ccc(-c3ccc(C(=O)*)cc3)cc2)cc1; Orn(4R-OH,5R-OH) = O=C([C@H](C[C@@H](O)[C@@H](O)N[*:3])N[*:1])[*:2]; hTyr(3S-OH,4S-OH) = N[C@H](C(=O)O)[C@H](O)[C@@H](O)c1ccc(O)cc1; Pro(3S-OH,4S-Me) = C[C@H]1CN[C@H](C(=O)O)[C@H]1O; Hyp = O=C(O)[C@@H]1C[C@@H](O)CN1
# Legend:
# [1] = system: Candida albicans; test: Antimicrobial activity against Candida albicans isolate C after 48 hrs by Etest; type: functional
# Outline: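 Etest on RPMI 1640 agar with 2% glucose, run per the manufacturer's instructions. Index and control clinical blood isolates were tested in parallel.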
# [2] = system: Candida albicans; test: Antimicrobial activity against Candida albicans isolate R after 48 hrs by Etest; type: functional
# Outline: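 Etest on RPMI 1640 agar with 2% glucose, performed according to the manufacturer's recommendations.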
# [3] = system: Candida albicans; test: Antimicrobial activity against Candida albicans isolate R after 48 hrs by microdilution method; type: functional
# Outline: (§1)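 Broth microdilution in microtiter plates, read spectrophotometrically at 490 nm. MIC taken as the lowest drug dilution giving 50% growth inhibition. C. krusei […] run as control in each run. Read at 24 h and 48 h; trailing growth noted at 48 h.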
# [4] = system: Candida albicans; test: Antimicrobial activity against Candida albicans isolate C after 48 hrs by microdilution method; type: functional; outline: as §1
# [5] = system: Candida albicans; test: Antimicrobial activity against Candida albicans isolate C after 24 hrs by microdilution method; type: functional; outline: as §1
# [6] = system: Candida albicans; test: Antimicrobial activity against Candida albicans isolate C after 48 hrs by EUCAST microdilution method; type: functional
# Outline: (§2)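 EUCAST broth microdilution, plates read spectrophotometrically at 490 nm. MIC is the lowest dilution giving 50% growth inhibition. C. krusei […] control included in each run.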
# [7] = system: Candida albicans; test: Antimicrobial activity against Candida albicans isolate R after 48 hrs by EUCAST microdilution method; type: functional; outline: as §2
# [8] = system: Candida albicans; test: Antimicrobial activity against Candida albicans isolate R after 24 hrs by microdilution method; type: functional; outline: as §1
# [9] = system: Candida albicans; test: Antimicrobial activity against Candida albicans isolate S at 5 ug/ml grown on RPMI 1640 medium after 24 hrs by disk diffusion method; type: functional
# Outline: (§3)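 Disk diffusion on 90-mm RPMI 1640 with 2% glucose agar or on Mueller-Hinton agar. Plates were swabbed in three directions with a yeast suspension of 1–5 × 10^6 cells/ml. Paper disks (6 mm) held 1, 5 or 25 µg drug. Zone diameters were read at 24 and 48 h; values are means of two experiments.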
# [10] = system: Candida albicans; test: Antimicrobial activity against Candida albicans isolate S at 5 ug/ml grown on Muller-Hinton agar medium after 24 hrs by disk diffusion method; type: functional; outline: as §3
# [11] = system: Candida albicans; test: Antimicrobial activity against Candida albicans isolate R infected in NMRI mouse assessed as decrease in kidney bacterial burden at 12 mg/kg, ip measured on day 4; type: functional, organism-based; set-up: dose 12 mg/kg
# Outline: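 NMRI mice (26–30 g), seven per group, were inoculated iv on day 0 with C. albicans (1 × 10^5 CFU). They received ip treatment on days 1–3 with anidulafungin 12 mg/kg or fluconazole 50 mg/kg; controls received saline. On day 4, kidneys were homogenised in saline and CFU counted by spot plating of 10-fold dilutions. Results are log10 CFU/ml; detection limit 50 CFU/ml; Mann-Whitney test.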
# [12] = system: Candida albicans; test: Antimicrobial activity against Candida albicans isolate R at 1 ug/ml grown on RPMI 1640 medium after 48 hrs by disk diffusion method; type: functional; outline: as §3
# [13] = system: Candida albicans; test: Antimicrobial activity against Candida albicans isolate R at 1 ug/ml grown on Muller-Hinton agar medium after 24 hrs by disk diffusion method; type: functional; outline: as §3
# [14] = system: Candida albicans; test: Antimicrobial activity against Candida albicans isolate S at 1 ug/ml grown on Muller-Hinton agar medium after 24 hrs by disk diffusion method; type: functional; outline: as §3
# [15] = system: Candida albicans; test: Antimicrobial activity against Candida albicans isolate R at 25 ug/ml grown on RPMI 1640 medium after 48 hrs by disk diffusion method; type: functional; outline: as §3
# [16] = system: Candida albicans; test: Antimicrobial activity against Candida albicans isolate C at 0.5 ug/ml after 48 hrs by agar dilution method; type: functional, organism-based
# Outline: (§4)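 Sabouraud agar wells contained caspofungin 0, 0.5, 1 or 2 µg/ml, or anidulafungin 0, 0.003, 0.125 or 0.5 µg/ml. Isolates were subcultured 2 days on CHROMagar. Suspensions of 1–5 × 10^6 CFU/ml in sterile water were diluted 1,500-fold, and 5 µl (about 3–15 cells) was spread per well. Growth was scored.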
# [17] = system: Candida albicans; test: Antimicrobial activity against Candida albicans isolate C at 0.003 ug/ml after 48 hrs by agar dilution method; type: functional, organism-based; outline: as §4
# [18] = system: Candida albicans; test: Antimicrobial activity against Candida albicans isolate R at 25 ug/ml grown on Muller-Hinton agar medium after 48 hrs by disk diffusion method; type: functional; outline: as §3
# [19] = system: Candida albicans; test: Antimicrobial activity against Candida albicans isolate S at 25 ug/ml grown on Muller-Hinton agar medium after 24 hrs by disk diffusion method; type: functional; outline: as §3
# [20] = system: Candida albicans; test: Antimicrobial activity against Candida albicans isolate R at 25 ug/ml grown on Muller-Hinton agar medium after 24 hrs by disk diffusion method; type: functional; outline: as §3
# [21] = system: Candida albicans; test: Antimicrobial activity against Candida albicans isolate S at 1 ug/ml grown on RPMI 1640 medium after 48 hrs by disk diffusion method; type: functional; outline: as §3
# [22] = system: Candida albicans; test: Antimicrobial activity against Candida albicans isolate S at 25 ug/ml grown on RPMI 1640 medium after 24 hrs by disk diffusion method; type: functional; outline: as §3
# [23] = system: Candida albicans; test: Antimicrobial activity against Candida albicans isolate R at 1 ug/ml grown on RPMI 1640 medium after 24 hrs by disk diffusion method; type: functional; outline: as §3
# [24] = system: Candida albicans; test: Antimicrobial activity against Candida albicans isolate R at 5 ug/ml grown on RPMI 1640 medium after 24 hrs by disk diffusion method; type: functional; outline: as §3
# [25] = system: Candida albicans; test: Antimicrobial activity against Candida albicans isolate R at 5 ug/ml grown on RPMI 1640 medium after 48 hrs by disk diffusion method; type: functional; outline: as §3
# [26] = system: Candida albicans; test: Antimicrobial activity against Candida albicans isolate R at 0.5 ug/ml after 48 hrs by agar dilution method; type: functional, organism-based; outline: as §4
# [27] = system: Candida albicans; test: Antimicrobial activity against Candida albicans isolate R at 0.003 ug/ml after 48 hrs by agar dilution method; type: functional, organism-based; outline: as §4
# [28] = system: Candida albicans; test: Antimicrobial activity against Candida albicans isolate S at 5 ug/ml grown on Muller-Hinton agar medium after 48 hrs by disk diffusion method; type: functional; outline: as §3
# [29] = system: Candida albicans; test: Antimicrobial activity against Candida albicans isolate S infected in NMRI mouse assessed as decrease in kidney bacterial burden at 12 mg/kg, ip measured on day 4; type: functional, organism-based; set-up: dose 12 mg/kg
# [30] = system: Candida albicans; test: Antimicrobial activity against Candida albicans isolate S at 5 ug/ml grown on RPMI 1640 medium after 48 hrs by disk diffusion method; type: functional; outline: as §3
# [31] = system: Candida albicans; test: Antimicrobial activity against Candida albicans isolate S at 1 ug/ml grown on RPMI 1640 medium after 24 hrs by disk diffusion method; type: functional; outline: as §3
# [32] = system: Candida albicans; test: Antimicrobial activity against Candida albicans isolate S at 25 ug/ml grown on RPMI 1640 medium after 48 hrs by disk diffusion method; type: functional; outline: as §3
# [33] = system: Candida albicans; test: Antimicrobial activity against Candida albicans isolate S at 1 ug/ml grown on Muller-Hinton agar medium after 48 hrs by disk diffusion method; type: functional; outline: as §3
# [34] = system: Candida albicans; test: Antimicrobial activity against Candida albicans isolate R at 5 ug/ml grown on Muller-Hinton agar medium after 24 hrs by disk diffusion method; type: functional; outline: as §3
# [35] = system: Candida albicans; test: Antimicrobial activity against Candida albicans isolate S at 25 ug/ml grown on Muller-Hinton agar medium after 48 hrs by disk diffusion method; type: functional; outline: as §3
# [36] = system: Candida albicans; test: Antimicrobial activity against Candida albicans isolate R at 1 ug/ml grown on Muller-Hinton agar medium after 48 hrs by disk diffusion method; type: functional; outline: as §3
# [37] = system: Candida albicans; test: Antimicrobial activity against Candida albicans isolate R at 5 ug/ml grown on Muller-Hinton agar medium after 48 hrs by disk diffusion method; type: functional; outline: as §3
# [38] = system: Candida albicans; test: Antimicrobial activity against Candida albicans isolate R at 25 ug/ml grown on RPMI 1640 medium after 24 hrs by disk diffusion method; type: functional; outline: as §3
smiles,measurement,setting,value
C[C@@H]1[C@H](O)[C@@H](C)/C=C/C=C/C=C/C=C/C=C/C=C/C=C/[C@H](O[C@@H]2O[C@H](C)[C@@H](O)[C@H](N)[C@@H]2O)C[C@@H]2O[C@](O)(C[C@@H](O)C[C@@H](O)[C@H](O)CC[C@@H](O)C[C@@H](O)CC(=O)O[C@H]1C)C[C@H](O)[C@H]2C(=O)O [AMPHOTERICIN B],MIC,[1],0.125 µg/mL
same,MIC,[2],0.25 µg/mL
C[C@@H](c1ncncc1F)[C@](O)(Cn1cncn1)c1ccc(F)cc1F [VORICONAZOLE],MIC,[3],≤ 0.03 µg/mL
same,MIC,[4],≤ 0.03 µg/mL
same,MIC,[5],≤ 0.03 µg/mL
same,MIC,[6],≤ 0.125 µg/mL
same,MIC,[7],≤ 0.03 µg/mL
same,MIC,[8],≤ 0.03 µg/mL
"CCCCCOc1ccc(-c2ccc(-c3ccc(C(=O)N[C@H]4C[C@@H](O)[C@@H](O)NC(=O)[C@@H]5[C@@H](O)[C@@H](C)CN5C(=O)[C@H]([C@@H](C)O)NC(=O)[C@H]([C@H](O)[C@@H](O)c5ccc(O)cc5)NC(=O)[C@@H]5C[C@@H](O)CN5C(=O)[C@H]([C@@H](C)O)NC4=O)cc3)cc2)cc1 [ANIDULAFUNGIN] ({pTerphenylCO(4''-OnC5H11)}-[Orn(4R-OH,5R-OH)]T[Hyp][hTyr(3S-OH,4S-OH)]T[Pro(3S-OH,4S-Me)]; lactam 1-C)",inhibition zone (IZ),[9],15.9 mm
same,inhibition zone (IZ),[10],14.2 mm
same,Activity,[11],inactive
same,inhibition zone (IZ),[12],7.8 mm
same,inhibition zone (IZ),[13],6.7 mm
same,inhibition zone (IZ),[14],13.2 mm
same,inhibition zone (IZ),[15],7.1 mm
same,growth inhibition (GI),[16],Active
same,growth inhibition (GI),[17],inactive
same,inhibition zone (IZ),[18],7 mm
same,inhibition zone (IZ),[19],12.8 mm
same,inhibition zone (IZ),[20],6.8 mm
same,inhibition zone (IZ),[21],13.2 mm
same,inhibition zone (IZ),[22],14.9 mm
same,inhibition zone (IZ),[23],8.5 mm
same,inhibition zone (IZ),[24],9.5 mm
same,inhibition zone (IZ),[25],8.8 mm
same,growth inhibition (GI),[26],inactive
same,growth inhibition (GI),[27],inactive
same,inhibition zone (IZ),[28],14.6 mm
same,Activity,[29],Active
same,inhibition zone (IZ),[30],15.7 mm
same,MIC,[1],≤ 0.002 µg/mL
same,inhibition zone (IZ),[31],13.7 mm
same,inhibition zone (IZ),[32],13.8 mm
same,MIC,[3],0.25 µg/mL
same,MIC,[4],≤ 0.015 µg/mL
same,MIC,[5],0.015 µg/mL
same,inhibition zone (IZ),[33],13.9 mm
same,MIC,[6],≤ 0.03 µg/mL
same,inhibition zone (IZ),[34],9.4 mm
same,inhibition zone (IZ),[35],13.1 mm
same,MIC,[7],0.06 µg/mL
same,MIC,[8],0.5 µg/mL
same,inhibition zone (IZ),[36],6.8 mm
same,MIC,[2],0.5 µg/mL
same,inhibition zone (IZ),[37],9.9 mm
same,inhibition zone (IZ),[38],7.7 mm

# From ChEMBL document CHEMBL1629654, “Breakthrough Aspergillus fumigatus and Candida albicans double infection during caspofungin treatment: laboratory characteristics and implication for susceptibility testing” (2009)
